The nature of data set [1]: folding enthalpy; higher = less favourable; fluorescence melt of hairpins on a sequencing array, two-state fit. Particulars: sodium 0.088 M. The procedure, abridged: (§1)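 To match UV melts, fitted temperatures were raised by 9.35 °C. These fits were bootstrapped two-state models that gave melting temperature and folding enthalpy, combined by inverse variance over four replicates. The input was normalised Cy3 fluorescence of library hairpins with annealed Cy3 and quencher oligos on a sequenced MiSeq flow cell, imaged in 50 mM Na-HEPES pH 8.0, 25 mM NaCl in 2.5 °C steps up to 60 °C.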

Data set [2] can be described thus: melting temperature; fluorescence melt of hairpins on a sequencing array, two-state fit, raised by 9.35 °C to match UV melts. The conditions noted are these: sodium 0.088 M. Summed up:
as §1

As to GGAACCCGAAAGGGTCC (((.(((....)))))), the folding enthalpy in data set [1] is -15.8 kcal/mol. Also, the Tm in data set [2] amounted to 59.7 °C.
With GATCATGCACATGATC ((((((....)))))), in data set [1], the folding enthalpy is -41.5 kcal/mol. Also, the Tm in data set [2] worked out at 56.3 °C.
On to GCGACACATCGC ((((....)))), for which the folding enthalpy in data set [1] is -24.2 kcal/mol. Further, in data set [2], the Tm is 50.3 °C.
As to GGATGCGAAAGCAGATCC ((((((....)))..))), in data set [1], the folding enthalpy was -16.1 kcal/mol. Also, in data set [2], the Tm came out at 45.6 °C.
For the sequence GAACGCGAAAGCGTGTTC ((((((....)))..))), the folding enthalpy in data set [1] is -10.5 kcal/mol. Moreover, the Tm in data set [2] is 46.6 °C.
For GTGTACGAAAGTAGCAC ((((((....))).))), in data set [1], the folding enthalpy was -23.6 kcal/mol. For the same sequence, in data set [2], the Tm was 42.9 °C.
Take GGCCCACGAAAGTGCGCC (((.(((....))).))): in data set [1], the folding enthalpy was -42.5 kcal/mol. Besides, the Tm in data set [2] was 55.8 °C.
For GATCGGGCGAAAGCCATC (((..(((....)))))), the folding enthalpy in data set [1] is -10.2 kcal/mol. The Tm in data set [2] was 22.6 °C.
The matching figures for GGTGTGGGAAACTACACC (((((.(....).))))): -46.6 kcal/mol and 52.6 °C.
Regarding GCTAGGCGAAAGCCGGGC ((..(((....)))..)), in data set [1], the folding enthalpy is -16 kcal/mol. In addition, the Tm in data set [2] amounted to 60 °C.
Consider GGGTTCGGAAACGAGCCC (((.(((....))).))), for which the folding enthalpy in data set [1] is -57.9 kcal/mol. The Tm in data set [2] was 58.1 °C.
The matching figures for GATCACTGTTGTGATC ((((((....)))))): -31.8 kcal/mol and 57.5 °C.
The like results for GCTGGAGGAAACCCCAGC (((((.(....).))))) were, in that order, -38.7 kcal/mol and 52.8 °C.
The like results for GCAGGGCGAAAGCGATGC (((..((....))..))) were, in that order, -26.1 kcal/mol and 57 °C.
As for GGATCGCGAAAGCGCTCC (((.(((....))).))), the folding enthalpy in data set [1] was -25.3 kcal/mol. Moreover, the Tm in data set [2] is 54.2 °C.
The like results for GGGACCCGAAAGGGCCC (((.(((....)))))) were, in that order, -19 kcal/mol and 66 °C.
Regarding GTCGGGCCGAAAGGCGAC (((..(((....)))))), in data set [1], the folding enthalpy is -14.5 kcal/mol. The Tm in data set [2] was 51 °C.
As to GTTAACGAAAGTTTAAC ((((((....))).))), the folding enthalpy in data set [1] is -17 kcal/mol. Also, the Tm in data set [2] is 34.6 °C.
Turning to GCTGACGAAAGTCGAAGC ((((((....)))..))), the folding enthalpy in data set [1] was -19.1 kcal/mol. Also, the Tm in data set [2] was found to be 48.5 °C.
The matching figures for CAAGCAGAAATGGTTG (((.((....)).))): -19.3 kcal/mol and 33.6 °C.
With GGACGAGGAAACTCGTCC (((((((....))))))), in data set [1], the folding enthalpy was -44.4 kcal/mol. In data set [2], the Tm was 68.8 °C.
The like results for GCCGCTTCGAAAGAAGGC (((..(((....)))))) were, in that order, -13.2 kcal/mol and 49.7 °C.
The matching figures for GCCATCGGAAACAATGGC (((((.(....).))))): -29.6 kcal/mol and 44.7 °C.
The matching figures for GATCTAAGAGTAGATC ((((((....)))))): -14.9 kcal/mol and 37.1 °C.
With GGTTCCGAAAGGACCACC ((((((....)))..))), the folding enthalpy in data set [1] was -14 kcal/mol. The Tm in data set [2] amounted to 44.3 °C.
For GCCCTGCGAAAGCAAGGC (((.(((....))).))), the folding enthalpy in data set [1] was -33.9 kcal/mol. Besides, in data set [2], the Tm is 55.7 °C.
For GGGCGCGAAAGCGTGCCC ((((((....)))..))), the folding enthalpy in data set [1] was -19.1 kcal/mol. Also, the Tm in data set [2] was determined as 64.2 °C.
For the sequence GCTATGGGAAACCGTAGC ((((.((....)).)))), the folding enthalpy in data set [1] is -44.1 kcal/mol. Further, the Tm in data set [2] amounted to 51.9 °C.
Regarding GCACGGCGAAAGCCATGC (((.(((....))).))), the folding enthalpy in data set [1] is -36 kcal/mol. Also, in data set [2], the Tm came to 55.1 °C.
Regarding GATCCGTTTCCGGATC ((((((....)))))), the folding enthalpy in data set [1] was -41.2 kcal/mol. In data set [2], the Tm was 58.9 °C.
The like results for GCGGCCACCCGC ((((....)))) were, in that order, -19.8 kcal/mol and 59.5 °C.
The like results for GGCCCCGAAAGGGGAGCC ((((((....)))..))) were, in that order, -12.8 kcal/mol and 59.1 °C.
The matching figures for CGTTCGGAAACGACGACG ((((((....)))..))): -15.9 kcal/mol and 37.5 °C.
On to GCTAGCCGAAAGGCAGC (((.(((....)))))), for which the folding enthalpy in data set [1] was -21.7 kcal/mol. In data set [2], the Tm came out at 58.1 °C.
The like results for GGCCGTTCGAAAGAAGCC (((..(((....)))))) were, in that order, -13.8 kcal/mol and 27.6 °C.
The matching figures for GCTAGCGAAAGCTCGAGC ((((((....)))..))): -14.6 kcal/mol and 35.6 °C.
Turning to GTTGGTGAAAACCAAC ((((((....)))))), the folding enthalpy in data set [1] is -37 kcal/mol. Also, the Tm in data set [2] amounted to 58.5 °C.

The values above are taken from the array DNA melting data of Ke et al. (doi:10.1101/2024.01.08.574731).
